Series [1] has as its system A549. Put plainly: Ratio of 5-Fu IC50 to compound IC50 for human A549 cells after 48 hrs by MTT assay. It counts as functional.
For series [2], the system named is A549. Nature of the series: Growth inhibition of human A549 cells after 48 hrs by MTT assay. The series is classed as functional, cell-based. As to conditions: A549, 48 h. The procedure, abridged: (§1)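 Cells seeded at 8000/well, treated 24 h later in duplicate with a range of concentrations (DMSO stock 10 g/L diluted in fresh medium), 48 h at 37 °C, 5% CO2. MTT (5 mg/ml in PBS) added for 4 h, formazan dissolved in DMSO, absorbance read at 570 nm. IC50 is the concentration giving 50% survival.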

The subject of the next series is HeLa. Nature of the series: Growth inhibition of human HeLa cells after 48 hrs by MTT assay. The series is classed as functional, cell-based. Put shortly:
as §1

Series [3] is described as follows: Growth inhibition of human QGY7701 cells after 48 hrs by MTT assay. The following applies: QGY7701, 48 h. It counts as functional. Put shortly: as §1
Series [4] deals with Huh-7. Nature of the series: Growth inhibition of human HuH7 cells after 48 hrs by MTT assay. It counts as functional, cell-based. As to conditions: Huh-7, 48 h. Put shortly: as §1
Series [5] in a line: Growth inhibition of human L02 cells after 48 hrs by MTT assay. The series is classed as functional, cell-based. The following applies: L02, 48 h. The procedure, abridged:
as §1

Series [6] is described as follows: Cytotoxicity against human HepG2(2.2.15) cells compound treated for 48 hrs followed by incubation for 9 days by MTT assay. It counts as cell-based. The procedure, abridged: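 HepG2 2.2.15 cells kept 48 h in plates before adding compounds (DMSO stocks serially diluted in medium), then incubated at 37 °C for 9 days. Media-only wells as blank. MTT (5 g/L) added 4 h before lysis in 10% SDS/50% DMF, pH 7.2; OD at 570 nm gives percent cell death; CC50 derived.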

Series [7] relates to Hepatitis B virus. Nature of the series: Antiviral activity against HBV infected in human HepG2(2.2.15) cells assessed as inhibition of viral replication after 9 days by fluorescence PCR method. As to conditions: HepG2 2.2.15, 216 h. It counts as functional, organism-based. The procedure, abridged:
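HepG2 2.2.15 cells given a range of compound concentrations for nine days; HBV DNA quantified by fluorescence PCR. IC50 taken as the concentration giving 50% inhibition of HBV DNA replication.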

The subject of series [8] is Hepatitis B virus. Nature of the series: Antiviral activity against HBV infected in human HepG2(2.2.15) cells assessed as inhibition of HBeAg production after 9 days by ELISA. The series is classed as functional, organism-based. As to conditions: HepG2 2.2.15, 216 h. Put shortly: (§2)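 HepG2 2.2.15 cells (HBV-producing) given a range of compound concentrations for nine days; culture supernatants collected and HBsAg or HBeAg levels measured by ELISA. IC50 taken as the concentration giving 50% inhibition of antigen level.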

Series [9] relates to Hepatitis B virus. Put plainly: Antiviral activity against HBV infected in human HepG2(2.2.15) cells assessed as inhibition of HBsAg production after 9 days by ELISA. The series is classed as functional, organism-based. The following applies: HepG2 2.2.15, 216 h. The procedure, abridged:
as §2

The nature of series [10]: Selectivity index, ratio of CC50 for human HepG2(2.2.15) cells to IC50 for HBV infected in human HepG2(2.2.15) cells assessed as inhibition of viral replication. It counts as functional. Put shortly:
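Selectivity index calculated as CC50 in HepG2 2.2.15 cells (MTT, 9-day exposure) divided by IC50 for HBV DNA reduction measured by fluorescence PCR after 9 days.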

The nature of series [11]: Selectivity index, ratio of CC50 for human HepG2(2.2.15) cells to IC50 for HBV infected in human HepG2(2.2.15) cells assessed as inhibition of HBeAg production. The series is classed as functional. Put shortly:
(§3)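 Selectivity index calculated as CC50 in HepG2 2.2.15 cells (MTT, 9-day exposure) divided by IC50 for HBeAg or HBsAg reduction (ELISA of 9-day supernatants).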

The nature of series [12]: Selectivity index, ratio of CC50 for human HepG2(2.2.15) cells to IC50 for HBV infected in human HepG2(2.2.15) cells assessed as inhibition of HBsAg production. It counts as functional. Put shortly:
as §3

In series [13] the test system is Huh-7. Nature of the series: Ratio of 5-Fu IC50 to compound IC50 for human HuH7 cells after 48 hrs by MTT assay. It counts as functional.

Where only a bound is given, the exact number is not on record here.

With `COc1ccc2c(=O)c(/C=C/C(=O)Nc3cccc(Cl)c3)coc2c1`, the “Ratio IC50” value in the series on A549 [1] was 12. For the same molecule, the IC50 in the series on A549 [2] was 0.47 µM; in the series with HeLa it was 11.8 µM; in [3], over 100 µM; in the series with Huh-7 [4], over 100 µM; in series [5] it was over 200 µM; in the series on Hepatitis B virus [7], over 100 µM. For the same molecule, the IC50 in the series on Hepatitis B virus [8] and with Hepatitis B virus [9] was over 100 µM in each case. Besides, the CC50 at 48 h in series [6] was determined as 1100 µM.
In the case of `COc1ccc(CNC(=O)/C=C/c2coc3cc(O)ccc3c2=O)cc1`, the IC50 in the series with A549 [2] was over 100 µM; with HeLa, over 100 µM; in [3], 10 µM; in the series on Huh-7 [4], 8.43 µM; in series [5], over 200 µM; in the series with Hepatitis B virus [7] it was 4.7 µM. In addition, the IC50 in the series on Hepatitis B virus [8] came out at 2.34 µM; with Hepatitis B virus [9], 10.2 µM. The “Ratio CC50/IC50” value is 152.76 in [10], 306.82 in series [11] and 70.25 in [12]. This molecule came in with a CC50 at 48 h in series [6] of 718 µM.
On to `COc1ccc(CNC(=O)/C=C/c2coc3cc(OC)ccc3c2=O)cc1`, for which the IC50 was 22.5 µM in the series on A549 [2]; over 100 µM in the series on HeLa; 15.7 µM in series [3]; 7.57 µM with Huh-7 [4]; over 200 µM in [5]; 24.3 µM in the series on Hepatitis B virus [7]. Moreover, the results for the IC50 with Hepatitis B virus [8] and in the series on Hepatitis B virus [9] were 14.4 µM and 14 µM, respectively. Moreover, the results for the “Ratio CC50/IC50” value in series [10], in [11] and in [12] were 1.77, 2.98 and 3.08, respectively. Besides, in series [6], the CC50 at 48 h was 43 µM.
Take `Cc1ccc(CNC(=O)/C=C/c2coc3cc(O)ccc3c2=O)cc1`: the IC50 in the series with A549 [2] is 17.4 µM; in the series on HeLa it was over 100 µM; in series [3], 24.9 µM; in the series on Huh-7 [4], over 100 µM; in [5], over 200 µM; in the series with Hepatitis B virus [7], 14.2 µM. The IC50 with Hepatitis B virus [8] worked out at 19.1 µM; in the series on Hepatitis B virus [9], 16.5 µM. Also, the “Ratio CC50/IC50” value is 35.31 in [10], 26.16 in series [11] and 30.27 in series [12]. The same molecule returned a CC50 at 48 h in series [6] of 501 µM.
Turning to `COc1ccc2c(=O)c(/C=C/C(=O)Nc3ccc(Cl)cc3)coc2c1`, the IC50 with A549 [2] is over 100 µM; in the series with HeLa it was over 100 µM; in [3], over 100 µM; with Huh-7 [4] it was 37.1 µM; in series [5] it was over 200 µM; in the series on Hepatitis B virus [7] it was 67.5 µM. Further, the IC50 turned out to be 20.9 µM in the series with Hepatitis B virus [8] and 91.7 µM in the series on Hepatitis B virus [9]. The results for the “Ratio CC50/IC50” value in series [10], in [11] and in [12] were 4.03, 12.97 and 2.96, respectively. Besides, half-maximal cytotoxicity in [6] (CC50 at 48 h) was put at 272 µM.
Take `COc1ccc2c(=O)c(/C=C/C(=O)NCc3ccc(F)cc3F)coc2c1`: the IC50 was 13.3 µM in the series on A549 [2]; over 100 µM in the series with HeLa; over 100 µM in series [3]; over 100 µM with Huh-7 [4]; over 200 µM in series [5]; 37 µM in the series on Hepatitis B virus [7]. In addition, the IC50 in the series on Hepatitis B virus [8] was determined as 14.8 µM; in the series with Hepatitis B virus [9], 14.3 µM. The figures for the “Ratio CC50/IC50” value in series [10], in series [11] and in [12] were 2.14, 5.35 and 5.55, respectively. The CC50 at 48 h in series [6] is 79.2 µM.
As to `O=C(/C=C/c1coc2cc(O)ccc2c1=O)Nc1ccccc1`, the “Ratio IC50” value in the series with Huh-7 [13] amounted to 4. Moreover, the IC50 with A549 [2] was 24.4 µM; in the series on HeLa, 9.7 µM; in [3] it was 17.9 µM; in the series with Huh-7 [4], 3.88 µM; in series [5] it was over 200 µM; in the series on Hepatitis B virus [7], 29 µM. Also, the values for the IC50 with Hepatitis B virus [8] and in the series with Hepatitis B virus [9] were 13.4 µM and 45.5 µM, respectively. Further, the results for the “Ratio CC50/IC50” value in series [10], in [11] and in series [12] were 28.29, 61.12 and 18.02, respectively. Also, it took 821 µM to reach half-maximal cytotoxicity in series [6] (CC50 at 48 h).

The values above are taken from ChEMBL document CHEMBL2331205, “Anti-hepatitis B virus and anti-cancer activities of novel isoflavone analogs” (Eur J Med Chem, 2013).
